Experimental data from ChEMBL document CHEMBL1133863, “Dual neurokinin NK(1)/NK(2) antagonists: N-[(R,R)-(E)-1-arylmethyl-3-(2-oxo-azepan-3-yl)carbamoyl]allyl-N-methyl-3,5-bis(trifluoromethyl)benzamides and 3-[N'-3,5-bis(trifluoromethyl)benzoyl-N-arylmethyl-N'-methylhydrazino]-N-[(R)-2-oxo-azepan-3-yl]propionamides” (Bioorg Med Chem Lett, 2001).

Biological target: T1, Substance-K receptor (Homo sapiens, UniProt P21452)
T1 sequence (P21452 whole entry): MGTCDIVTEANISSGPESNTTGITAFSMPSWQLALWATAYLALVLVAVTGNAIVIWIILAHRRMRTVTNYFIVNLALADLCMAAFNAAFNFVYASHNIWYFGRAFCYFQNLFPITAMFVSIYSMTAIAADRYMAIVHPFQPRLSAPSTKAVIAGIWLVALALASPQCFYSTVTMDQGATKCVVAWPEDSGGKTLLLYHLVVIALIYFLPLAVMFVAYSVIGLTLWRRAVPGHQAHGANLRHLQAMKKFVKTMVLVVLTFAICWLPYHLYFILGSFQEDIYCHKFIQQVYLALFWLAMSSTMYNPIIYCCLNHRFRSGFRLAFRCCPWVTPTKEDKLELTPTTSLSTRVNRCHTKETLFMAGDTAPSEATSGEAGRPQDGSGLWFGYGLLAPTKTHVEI
Assay: In vitro binding affinity for Tachykinin receptor 2 of human-CHO cells using 125 I-NKA radioligand
Assay type: cell-based
Summary of the method: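 Whole CHO cells stably expressing recombinant human NK2 receptor (3×10^5 per well) incubated 20 min at room temperature with 0.05 nM [125I]-NKA (2200 Ci/mmol) and a range of test concentrations in 20 mM HEPES pH 7.4 with 2 mM MnSO4 and 6 mM MgCl2. Nonspecific binding defined with 50 nM NKA. Rapid filtration, four ice-cold Tricine washes, scintillation counting; triplicate samples.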

| Structure (SMILES) | IC50 |
| --- | --- |
| CN(C(=O)c1cc(C(F)(F)F)cc(C(F)(F)F)c1)[C@@H](/C=C/C(=O)N[C@@H]1CCCCNC1=O)Cc1cc(Br)c(Br)s1 | 26 nM |
| CN(C(=O)c1cc(C(F)(F)F)cc(C(F)(F)F)c1)[C@@H](/C=C/C(=O)N[C@@H]1CCCCNC1=O)Cc1ccc2ccccc2c1 | 60 nM |
| CN(C(=O)c1cc(C(F)(F)F)cc(C(F)(F)F)c1)[C@@H](/C=C/C(=O)NC1CCCCCC1)Cc1ccc(Cl)cc1 | 203 nM |
| CN(C(=O)c1cc(C(F)(F)F)cc(C(F)(F)F)c1)[C@@H](/C=C/C(=O)NC1(C(N)=O)CCCCC1)Cc1ccc(Cl)cc1 | 66 nM |
| CN(C(=O)c1cc(C(F)(F)F)cc(C(F)(F)F)c1)[C@@H](/C=C/C(=O)N[C@@H]1CCCCNC1=O)Cc1cn(C)c2ccccc12 | 24 nM |

Continued, values first:

| IC50 | Structure (SMILES) |
| --- | --- |
| 55 nM | CN(C(=O)c1cc(C(F)(F)F)cc(C(F)(F)F)c1)N(CCC(=O)N[C@@H]1CCCCNC1=O)Cc1ccc2ccccc2c1 |
| 17 nM | CN(C(=O)c1cc(C(F)(F)F)cc(C(F)(F)F)c1)[C@@H](/C=C/C(=O)N[C@@H]1CCCCNC1=O)Cc1cc(Cl)c(Cl)s1 |
| 19.5 nM | CN(C(=O)c1cc(C(F)(F)F)cc(C(F)(F)F)c1)N(CCC(=O)N[C@@H]1CCCCNC1=O)Cc1cc(Br)c(Br)s1 |
| 5.5 nM | CN(C(=O)c1cc(C(F)(F)F)cc(C(F)(F)F)c1)N(CCC(=O)N[C@@H]1CCCCNC1=O)Cc1ccc(Cl)c(Cl)c1 |
| 5.5 nM | CN(C(=O)c1cc(C(F)(F)F)cc(C(F)(F)F)c1)[C@@H](/C=C/C(=O)N[C@@H]1CCCCNC1=O)Cc1ccc(Cl)c(Cl)c1 [DNK333] |
